Measurements published in ChEMBL document CHEMBL1148342, “Synthesis, X-ray crystal structures, stabilities, and in vitro cytotoxic activities of new heteroarylacrylonitriles” (J Med Chem, 2004).

Legend:
5637 [1] = test: Growth inhibition against human 5637 cell lines; type: functional, cell-based; conditions: Homo sapiens
Outline: (§1)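 Cells were grown in RPMI-1640 with 2 g/L NaHCO3 and 10% FCS at 37 °C in 5% CO2, seeded at 1000 cells/well, and dosed 24 h later at five geometric dilutions for 96 h of continuous exposure. Cells were then glutaraldehyde-fixed and stained with crystal violet, with OD read at 570 nm. IC50 was taken from the dose–response data.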

DAN-G = test: Growth inhibition against human DAN-G cell lines; type: functional, cell-based; conditions: Homo sapiens, DAN-G; outline: as §1
KYSE-70 cell line [2] = test: Growth inhibition against human KYSE-70 cell lines; type: functional, cell-based; conditions: Homo sapiens, KYSE-70; outline: as §1
MCF7 = test: Growth inhibition against human MCF-7 cell lines; type: functional, cell-based; conditions: Homo sapiens, MCF7
Outline: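 MCF-7 was cultured in RPMI-1640 with 2 g/L NaHCO3, 10% FCS, 1 mM pyruvate, MEM salts and amino acids. Plating was 1000 cells/well, then after 24 h, 96 h of continuous exposure at five geometric dilutions. Crystal violet staining of glutaraldehyde-fixed cells was read at 570 nm, and IC50 was derived from the dose–response data.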

RT-112 = test: Growth inhibition against human RT-112 cell lines; type: functional, cell-based; conditions: Homo sapiens, RT-112; outline: as §1
RT-4 = test: Growth inhibition against human RT-4 cell lines; type: functional, cell-based; conditions: Homo sapiens, RT-4; outline: as §1
SISO [3] = test: Growth inhibition against human SISO cell lines; type: functional, cell-based; conditions: Homo sapiens, SISO; outline: as §1
TERT-RPE1 = test: Compound was tested for growth inhibition against human h-TERTRPE1 cell lines; type: functional, cell-based; conditions: Homo sapiens, RPE-1
Outline: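 The noncancerous hTERT-immortalized epithelial line h-TERT-RPE1 was grown in DMEM/F-12 with 2 g/L NaHCO3 and 10% FCS (37 °C, 5% CO2) and seeded at 1000 cells/well. Substance was added 24 h later at five geometric dilutions for 96 h continuously. The read-out was crystal violet staining after glutaraldehyde fixation, OD 570 nm, with IC50 from dose–response.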

YAPC = test: Compound was tested for growth inhibition against human YAPC cell lines; type: functional, cell-based; conditions: Homo sapiens, YAPC; outline: as §1
KYSE-520 cell line = test: Growth inhibition against human KYSE-520 cell lines; type: functional, cell-based; conditions: Homo sapiens, KYSE-520; outline: as §1
KYSE-510 (human) = test: Growth inhibition against human KYSE-510 cell lines; conditions: Homo sapiens, KYSE-510
5637 [4] = test: Cytotoxic activity against human 5637 cell line at 20 uM expressed as percent growth value; type: functional
Outline: (§2)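 Cells in RPMI-1640 with 10% FCS were seeded (1000 cells/well; KYSE-510 500, LCLC-103H 250), then exposed 24 h later for 96 h. Read-out was crystal violet staining of glutaraldehyde-fixed cells at OD 570 nm. Growth (%) = (OD treated − OD at drug addition)/(OD control − OD at drug addition) × 100.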

KYSE-70 cell line [5] = test: Cytotoxic activity against human KYSE-70 cell line at 20 uM expressed as percent growth value; type: functional; outline: as §2
SISO [6] = test: Cytotoxic activity against human SISO cell line at 20 uM; type: functional; outline: as §2
KYSE-510 = test: Cytotoxic activity against human KYSE-510 cell line at 20 uM expressed as percent growth value; type: functional; outline: as §2
LCLC-103H cell line [7] = test: Growth inhibition against human LCLC-103H cell lines; type: functional, cell-based; conditions: Homo sapiens, LCLC-103H
Outline: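 LCLC-103H cells were grown in RPMI-1640 with 2 g/L NaHCO3 and 10% FCS (5% CO2, 37 °C) and plated at 250 cells/well. After 24 h, five geometric dilutions were applied continuously for 96 h. Fixation was with glutaraldehyde, followed by crystal violet staining and OD at 570 nm. IC50 came from the dose–response curves.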

LCLC-103H cell line [8] = test: Cytotoxic activity against human LCLC-103H cell line at 20 uM expressed as percent growth value; type: functional; outline: as §2

Q: Which results are given for `COc1cc([C@@H]2c3cc4c(cc3[C@@H](O[C@@H]3O[C@@H]5CO[C@@H](C)O[C@H]5[C@H](O)[C@H]3O)[C@H]3COC(=O)[C@H]23)OCO4)cc(OC)c1O` [ETOPOSIDE]?
A: IC50 5637 [1]: 530 nM; IC50 (DAN-G): 380 nM; IC50 (KYSE-70 cell line [2]): 790 nM; IC50 (MCF7): 540 nM; IC50 (RT-112): 220 nM; IC50 (RT-4): 1330 nM; IC50 (SISO [3]): 150 nM; IC50 (TERT-RPE1): 90 nM; IC50 (YAPC): 1320 nM; IC50 (KYSE-520 cell line): 410 nM; IC50 (KYSE-510 (human)): 700 nM

Q: Which Activity 5637 [4] does the source give for `N#C/C(=C\c1ccco1)c1nc2ccccc2[nH]1` here?
A: 86.1

Q: What about the Activity (KYSE-70 cell line [5]) of the same compound?
A: 56.6

Q: What about the Activity (SISO [6]) of the same compound?
A: 106.1

Q: With `N#C/C(=C\c1ccc([N+](=O)[O-])o1)c1n[nH]c(Cc2ccccc2)n1` as the compound, how does the IC50 5637 [1] read?
A: 400 nM

Q: What about the IC50 (DAN-G) of the same compound?
A: 490 nM

Q: And the Activity (KYSE-510)?
A: -20.7

Q: What about the IC50 (KYSE-70 cell line [2]) of the same compound?
A: 400 nM

Q: And the IC50 (MCF7)?
A: 610 nM

Q: What about the IC50 (LCLC-103H cell line [7]) of the same compound?
A: 290 nM

Q: What about the Activity (LCLC-103H cell line [8]) of the same compound?
A: -7.3

Q: What about the IC50 (RT-112) of the same compound?
A: 750 nM

Q: What about the IC50 (RT-4) of the same compound?
A: 1370 nM

Q: What about the Activity (SISO [6]) of the same compound?
A: -8.1

Q: What about the IC50 (SISO [3]) of the same compound?
A: 370 nM

Q: And the IC50 (TERT-RPE1)?
A: 420 nM

Q: And the IC50 (YAPC)?
A: 450 nM

Q: And the IC50 (KYSE-520 cell line)?
A: 750 nM

Q: And the IC50 (KYSE-510 (human))?
A: 620 nM

Q: Which results are given for `N#C/C(=C\c1ccc([N+](=O)[O-])o1)c1nc2ccccc2[nH]1`?
A: IC50 5637 [1]: 480 nM; IC50 (DAN-G): 690 nM; Activity (KYSE-510): -21.2; IC50 (KYSE-70 cell line [2]): 450 nM; IC50 (MCF7): 650 nM; IC50 (LCLC-103H cell line [7]): 410 nM; Activity (LCLC-103H cell line [8]): -8; IC50 (RT-112): 690 nM; IC50 (RT-4): 990 nM; Activity (SISO [6]): -8.2; IC50 (SISO [3]): 330 nM; IC50 (TERT-RPE1): 600 nM; IC50 (YAPC): 570 nM; IC50 (KYSE-520 cell line): 620 nM; IC50 (KYSE-510 (human)): 750 nM

Q: For `C/C(=C\c1ccc([N+](=O)[O-])s1)c1nc2ccccc2[nH]1`, which Activity 5637 [4] is on record?
A: 0.5

Q: What about the IC50 5637 [1] of the same compound?
A: 3650 nM

Q: And the IC50 (DAN-G)?
A: 3730 nM

Q: What about the IC50 (KYSE-70 cell line [2]) of the same compound?
A: 5110 nM

Q: And the Activity (KYSE-70 cell line [5])?
A: 2.4

Q: And the IC50 (MCF7)?
A: 2970 nM

Q: What about the IC50 (LCLC-103H cell line [7]) of the same compound?
A: 440 nM

Q: What about the IC50 (RT-4) of the same compound?
A: 4670 nM

Q: What about the Activity (SISO [6]) of the same compound?
A: -1.3

Q: What about the IC50 (SISO [3]) of the same compound?
A: 3280 nM

Q: What does the source list for `N#C/C(=C\c1ccc(C#N)cc1)c1nc2ccccc2[nH]1`?
A: Activity 5637 [4]: 75.6; Activity (KYSE-70 cell line [5]): 99.3; Activity (SISO [6]): 99.2

Q: Which IC50 5637 [1] does the source give for `Cc1n[nH]c(/C(C#N)=C/c2ccc([N+](=O)[O-])s2)n1` here?
A: 220 nM

Q: What about the IC50 (DAN-G) of the same compound?
A: 570 nM

Q: And the Activity (KYSE-510)?
A: -21.3

Q: What about the IC50 (KYSE-70 cell line [2]) of the same compound?
A: 440 nM

Q: What about the IC50 (MCF7) of the same compound?
A: 380 nM

Q: What about the IC50 (LCLC-103H cell line [7]) of the same compound?
A: 330 nM

Q: What about the Activity (LCLC-103H cell line [8]) of the same compound?
A: -8.4

Q: And the IC50 (RT-112)?
A: 670 nM

Q: And the IC50 (RT-4)?
A: 900 nM

Q: What about the Activity (SISO [6]) of the same compound?
A: -8.8

Q: And the IC50 (SISO [3])?
A: 510 nM

Q: And the IC50 (TERT-RPE1)?
A: 690 nM

Q: And the IC50 (YAPC)?
A: 410 nM

Q: What about the IC50 (KYSE-520 cell line) of the same compound?
A: 600 nM

Q: What about the IC50 (KYSE-510 (human)) of the same compound?
A: 560 nM

Q: Which results are given for `N#C/C(=C\c1ccc([N+](=O)[O-])cc1)c1nc2ccccc2[nH]1`?
A: Activity 5637 [4]: 73.9; Activity (KYSE-70 cell line [5]): 88; Activity (SISO [6]): 99.2

Q: `N#C/C(=C\c1ccc(Cl)s1)c1nc2ccccc2[nH]1` was tested. Which Activity 5637 [4] did it give?
A: 44.6

Q: What about the IC50 5637 [1] of the same compound?
A: 22400 nM

Q: And the IC50 (DAN-G)?
A: > 20000 nM

Q: What about the IC50 (LCLC-103H cell line [7]) of the same compound?
A: 1970 nM

Q: And the Activity (LCLC-103H cell line [8])?
A: 13.4

Q: What about the IC50 (RT-4) of the same compound?
A: > 20000 nM

Q: And the Activity (SISO [6])?
A: 102.2

Q: And the IC50 (SISO [3])?
A: > 20000 nM

Q: `CN(C)c1ccc(/C=C(\C#N)c2n[nH]c(Cc3ccccc3)n2)cc1` was tested. Which IC50 5637 [1] did it give?
A: 1380 nM

Q: And the IC50 (DAN-G)?
A: 4110 nM

Q: And the Activity (KYSE-510)?
A: -1.01

Q: And the IC50 (KYSE-70 cell line [2])?
A: 2530 nM

Q: What about the IC50 (MCF7) of the same compound?
A: 1490 nM

Q: And the IC50 (LCLC-103H cell line [7])?
A: 1650 nM

Q: What about the Activity (LCLC-103H cell line [8]) of the same compound?
A: -1.8

Q: What about the IC50 (RT-112) of the same compound?
A: 3690 nM

Q: What about the IC50 (RT-4) of the same compound?
A: 2500 nM

Q: What about the Activity (SISO [6]) of the same compound?
A: 1.2

Q: What about the IC50 (SISO [3]) of the same compound?
A: 3240 nM

Q: What about the IC50 (YAPC) of the same compound?
A: 3480 nM

Q: And the IC50 (KYSE-520 cell line)?
A: 6260 nM

Q: And the IC50 (KYSE-510 (human))?
A: 3360 nM

Q: `N#C/C(=C\c1ccc(C(F)(F)F)cc1)c1nc2ccccc2[nH]1` was tested. Which Activity 5637 [4] did it give?
A: 34.4

Q: And the IC50 5637 [1]?
A: 12200 nM

Q: And the IC50 (DAN-G)?
A: 17600 nM

Q: What about the IC50 (KYSE-70 cell line [2]) of the same compound?
A: 15600 nM

Q: And the Activity (KYSE-70 cell line [5])?
A: 69.7

Q: And the IC50 (MCF7)?
A: 9110 nM

Q: What about the IC50 (LCLC-103H cell line [7]) of the same compound?
A: 1600 nM

Q: And the IC50 (RT-4)?
A: 16300 nM

Q: What about the Activity (SISO [6]) of the same compound?
A: 61.8

Q: What about the IC50 (SISO [3]) of the same compound?
A: 14000 nM

Q: What does the source list for `N#C/C(=C\c1ccc([N+](=O)[O-])s1)c1n[nH]c(-c2ccccc2)n1`?
A: IC50 5637 [1]: 480 nM; IC50 (DAN-G): 420 nM; Activity (KYSE-510): -21.7; IC50 (KYSE-70 cell line [2]): 350 nM; IC50 (MCF7): 680 nM; IC50 (LCLC-103H cell line [7]): 540 nM; Activity (LCLC-103H cell line [8]): -6.5; IC50 (RT-112): 830 nM; IC50 (RT-4): 1030 nM; Activity (SISO [6]): -9.9; IC50 (SISO [3]): 890 nM; IC50 (TERT-RPE1): 420 nM; IC50 (YAPC): 320 nM; IC50 (KYSE-520 cell line): 570 nM; IC50 (KYSE-510 (human)): 630 nM
